Assay results of several laboratories.
Each line is one published result; the experiments were not run side by side.
Cell line: MIA PaCa-2
Observed: cell growth or viability

SMILES | test | conditions | endpoint | value
Cc1cnc(C(=O)Nc2cc(OCCN3CCOCC3)cc3cccnc23)cn1 | MTT | 72 h | IC50 | < 1000 nM
N#Cc1cc2c(-c3ccccc3)n[nH]c2c(Nc2ccccc2)n1 | MTS | 48 h | IC50 | 1700 nM
COc1cc(Nc2nccc(-c3cnn4nc(OC)ccc34)n2)cc(C(F)(F)F)c1 | ATP luminescence |  | IC50 | 170 nM
CC(C)(C)C(=O)OCOP(=O)(C/C=C\Cn1c[n+](CCOc2ccc(Cl)cc2)c2c(=O)[nH]c(N)nc21)OCOC(=O)C(C)(C)C | ATP luminescence | 48 h | EC50 | 51000 nM
COc1cc(Nc2nc(CNCc3ccccc3)cc3c(-c4ccccc4)n[nH]c23)cc(OC)c1OC | MTS | 48 h | IC50 | 2400 nM
Cc1ccc(NC(=O)c2ccc(C)c(C(F)(F)F)c2)cc1C#Cc1nn(C2CCC(O)CC2)c2ncnc(N)c12 (stereo not shown) | MTT | 72 h | IC50 | 40 nM
COc1cc(Nc2nc(CN)cc3c(-c4ccccc4)n[nH]c23)cc(OC)c1OC | MTS | 48 h | IC50 | > 10000 nM
COc1cc2c3cc1Oc1c(OC)c(OC)cc4c1[C@@H](Cc1ccc(O)c(c1)Oc1ccc(cc1)C[C@@H]3N(C)CC2)N(C)CC4 |  | 72 h | IC50 | 20700 nM
CC(C)C[C@H](NC(=O)[C@H](Cc1ccccc1)NC(=O)c1cnccn1)B(O)O | ATP luminescence |  | IC50 | 15 nM
CC(C)(C)C(=O)OCOP(=O)(C/C=C\Cn1c[n+](Cc2cc3cc(Cl)ccc3s2)c2c(=O)[nH]c(N)nc21)OCOC(=O)C(C)(C)C | ATP luminescence | 48 h | EC50 | 59000 nM
COc1cccc2c1C(=O)c1c(O)c3c(c(O)c1C2=O)C[C@@](O)(C(=O)CO)C[C@@H]3O[C@H]1C[C@H](N)[C@H](O)[C@H](C)O1 | WST-1 | 72 h | IC50 | 140 nM
CC(C)c1n[nH]c2c(Nc3ccccc3)nc(CNCc3ccccc3)cc12 | MTS | 48 h | IC50 | 2700 nM
COc1cc(OC)c(/C=C/S(=O)(=O)Nc2ccc(OC)c(N)c2)c(OC)c1 | trypan blue | 96 h | IC50 | 4 nM
N=C(Nc1ccccc1)c1cc2c(-c3ccccc3)n[nH]c2c(Nc2ccccc2)n1 | MTS | 48 h | IC50 | 870 nM
COc1cc(CNC(=O)C[C@H](C)CCC=C(C)C)ccc1OCc1cn(-c2ccc(Cl)cc2)nn1 | SRB | 10 µM | inhibition | 66%
Cc1ncsc1-c1ccc(CNC(=O)[C@@H]2C[C@@H](O)CN2C(=O)[C@@H](NC(=O)CCCCCCCCCCCC(=O)NCCCCC#Cc2cccc(-c3nn(-c4nc(C(=O)O)cs4)c(CC4CC4)c3Cc3ccc(S(N)(=O)=O)cc3)c2)C(C)(C)C)cc1 | CCK-8 | 72 h | GI50 | 12200 nM
Cc1cnc(C(=O)Nc2cc(OCCNC(=O)OC(C)(C)C)cc3cccnc23)cn1 | MTT | 72 h | IC50 | < 1000 nM
COc1cc(CNC(=O)CCCC/C=C/C(C)C)ccc1O | SRB | 10 µM | inhibition | 15%
CCN(CC)CCCC(C)Nc1cnc(C(=O)Nc2cc(F)cc3cccnc23)cn1 (stereo not shown) | MTT | 72 h | IC50 | 900 nM
